TAAR1 antag: human TAAR1 antagonism. CHO RD-HGA16 TAAR1, Fluo-8 calcium fluorescence, antagonist. inhibition, % at 3 µM. hit rate 1.5% among 360,000. AID 624466;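 active means inhibition above a per-plate cutoff, the mean inhibition of test compounds on that plate plus 3 SD, cut at about 49% in these data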;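 further: 0% = DMSO plus EC80 beta-PEA response and 100% = DMSO alone without agonist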
Target sequence (Q96RJ0 whole entry, looked up): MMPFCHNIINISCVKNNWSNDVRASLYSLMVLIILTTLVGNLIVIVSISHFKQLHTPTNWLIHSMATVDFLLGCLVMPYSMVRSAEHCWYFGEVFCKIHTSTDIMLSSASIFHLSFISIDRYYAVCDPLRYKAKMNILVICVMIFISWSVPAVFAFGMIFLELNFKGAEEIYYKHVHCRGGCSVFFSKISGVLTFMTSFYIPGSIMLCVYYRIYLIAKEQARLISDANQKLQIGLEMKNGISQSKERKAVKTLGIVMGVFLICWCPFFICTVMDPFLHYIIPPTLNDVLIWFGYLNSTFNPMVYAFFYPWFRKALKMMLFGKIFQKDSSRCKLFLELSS
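Test system – hTAAR1-expressing CHO RD-HGA16 cells, Gα16-coupled · Reagent – β-PEA at EC80 concentration, post-compound challenge · Compound dosing – 3 µM, single point · Timing – 140 s kinetic read after compound, 140 s after agonist · Detection – Fluo-8 intracellular calcium dye fluorescence, real-time kinetic reads · Control set – DMSO and EC80 PEA controls · Repeats – n of 1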
TAAR1 agonist: agonists of human TAAR1; activation, % at 3 µM; AID 624467; CHO RD-HGA16 TAAR1, Fluo-8 calcium fluorescence; vehicle wells 0%, saturating PEA agonist 100%; hit rate 0.99% among 360,000; Q96RJ0;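 active means activation above the mean activation of all test compounds in the run plus 3 SD, cut at about 38% in these data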
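Benchmarks: low control DMSO, high control PEA (EC100); System: CHO RD-HGA16 cells carrying human TAAR1 plus Gα16; Detection: Fluo-8 fluorescence, 5 s baseline then 140 s kinetic read; Schedule: 17-24 h plating, Fluo-8 75 min 37 °C, 30 min RT; Read-out basis: % activation from peak over basal fluorescence ratio, DMSO-to-PEA scaled.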
rCAG binder: r(CAG) repeat RNA binding | TO-PRO-1 dye displacement fluorescence | inhibition, % at 3 µM | hit rate 1.3% among 370,000;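 active means inhibition above the plate cutoff, the mean of all test compounds on that plate plus 3 SD, cut at about 35% in these data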;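 further: 0% = DMSO alone and 100% = 100 µM mitoxantrone as full dye displacement; higher means more dye released from RNA so lower well fluorescence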
core dimer inh: HCV core protein dimerization inhibition; inhibition, % at 5 µM; TR-FRET GST/Flag-core106 dimerization, 1536-well; hit rate 0.33% among 300,000;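 active means inhibition above the mean of all tested compounds plus 3 SD, set per screening campaign, cut at about 45% in these data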
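Assay system – GST-tagged and Flag-tagged HCV core protein residues 1-106 · Quantity – core106 proteins, GST 13.5 nM and Flag 17 nM · Benchmarks – unlabelled core106 and no-GST-core106 wells · Read-out basis – percent inhibition of core106 dimerization signal · Detection – time-resolved FRET, ex 340 nm, em 617 and 671 nm · Schedule – 4 h at 22.5 °C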
NS3 helicase inh: blocks Hepatitis C virus NS3 helicase unwinding; hit rate 0.56% among 290,000; inhibition, % at 10.9 µM; NS3 helicase DNA unwinding, Cy5 molecular beacon fluorescence;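 active means inhibition above the mean of all tested compounds plus 3 SD, set per campaign, cut at about 35% in these data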;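 further: 0% = DMSO wells and 100% = thioflavine S control wells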
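System: NS3 helicase fragment of HCV / Schedule: 1 h at 25 °C / Control set: DMSO alone as 0% and 110 µM thioflavine S as 100% / Reagent: Cy5/quencher beacon DNA duplex and ATP to start / Technique: Cy5 fluorescence / Replication: singlicate / Evaluation: % inhibition of end-to-start signal ratio versus controls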
rCAG binder conf: r(CAG) RNA repeat binding, confirmation; TO-PRO-1 dye displacement fluorescence; hit rate 70% among 4,300; inhibition, % at 3 µM; shares compounds with rCAG binder;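 active means inhibition above a per-plate cutoff, the mean inhibition of sample wells plus 3 SD, cut at about 35% in these data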;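 further: loss of TO-PRO-1 fluorescence as compound displaces dye from 1x1 AA loop RNA; 0% = DMSO only wells and 100% = 100 µM mitoxantrone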
dCAG dye counter: DNA CAG dye complex inhibition counter-screen; shares compounds with rCAG binder; d(CAG) DNA oligo TO-PRO-1 dye displacement, fluorescence; inhibition, % at 3 µM; hit rate 94% among 4,300;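 active means inhibition above its plate's cutoff, the mean test-well inhibition plus 3 SD, cut at about 4.8% in these data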;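 further: 0% = DNA dye mix with DMSO and 100% = 100 µM mitoxantrone; hits displace the dye from DNA and so lower well fluorescence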
dCAG dye DR: DNA CAG dye complex inhibition, dose response counter-screen; IC50, µM; DNA CAG/GTC duplex TO-PRO-1 dye displacement fluorescence; AID 686960; shares compounds with rCAG binder; hit rate 20% among 250; in the data active means IC50 below about 10 µM
* = called active by the depositor; i = inactive; / = no result shown. Most compounds without a hit are left out; they make up all but 3.7% or so of the library.

SMILES	TAAR1 antag	TAAR1 agonist	rCAG binder	core dimer inh	NS3 helicase inh	rCAG binder conf	dCAG dye counter	others
Cc1ccc(N2NC(=O)/C(=C/c3ccc(-c4ccc(Cl)c(C(=O)O)c4)o3)C2=O)cc1	-0.1	3.9	20.7	-8.5	33.2	/	/
O=C(O)c1cccc(NS(=O)(=O)c2ccc(Oc3ccc(S(=O)(=O)Nc4cccc(C(=O)O)c4)cc3)cc2)c1	-29.3	1.2	47.4*	6.4	/	23.0	3.3
O=C(CSC1=NS(=O)(=O)c2cc(F)ccc2N1)Nc1ccccc1	-29.1	1.0	19.1	4.2	/	/	/
COC(=O)[C@]12C[C@H](CC(=O)NCc3ccccc3)C(=O)N(CCc3ccc(OC)c(OC)c3)C1=C[C@H](COCc1ccccc1)O[C@@H]2C	/	/	6.1	/	/	/	/
O=S(=O)(/N=C(/Nc1ccc(Cl)c(S(=O)(=O)Nc2ccccc2Cl)c1)c1ccc(F)cc1)c1ccccc1	24.7	1.0	65.8*	20.5	-6.5	70.9*	26.1*	dCAG dye DR=>29.9
N#Cc1c(-c2ccccc2)cc(-c2ccccc2)nc1SCCC(=O)O	11.9	1.2	61.2*	4.3	33.0	65.6*	28.0*	dCAG dye DR=>29.9
COC(=O)C1=C(C)N(Cc2cccc(C(F)(F)F)c2)C(=NCc2ccc3c(c2)OCO3)NC1c1cccc(Cl)c1 (stereo not drawn)	27.8	33.7	5.9	/	/	/	/
C#CCNC(=O)C[C@H]1C[C@@]2(C(=O)OC)C(=C[C@H](C(C)C)O[C@@H]2C2CC2)N(Cc2cccc3ccccc23)C1=O	/	/	2.2	/	/	/	/
COc1cc(/C=C2\SC(=S)N(NS(=O)(=O)c3ccccc3)C2=O)cc(OC)c1OC	-6.3	-5.9	65.0*	6.6	24.4	64.8*	27.2*
O=S1(=O)c2ccc(Br)cc2OC[C@@H](Cc2ccccc2)N1Cc1cn(Cc2ccc(F)cc2)nn1	/	/	1.4	/	/	/	/
COC(=O)c1sc(-c2ccc(C(C)(C)C)cc2)cc1NC(=O)COCC(=O)O	49.7*	8.5	63.8*	22.9	-9.6	73.0*	31.2*	dCAG dye DR=9.06*
CC(=O)CC[C@H]1CC[C@]2(CCCN(C(=O)C(C)(C)C)C2)O1	/	/	2.4	/	/	/	/
CC(N)c1csc(NC(=O)Nc2cccc(C(F)(F)F)c2)n1 (stereo not drawn)	2.3	3.2	20.5	/	/	/	/
CC(C)(C)N(Cc1cn(Cc2ccccc2)nn1)S(=O)(=O)c1ccccc1Br	/	/	2.9	/	/	/	/
CCOC(=O)c1c(NS(=O)(=O)Cc2ccccc2)sc2c1CCCC2	8.7	12.0	44.6*	5.0	17.0	63.8*	20.9*	dCAG dye DR=>29.9
CN(C(=O)c1cccc(NC(=O)c2ccccc2)c1)C1CCCCC1	-6.9	-1.1	-5.7	-21.5	13.1	/	/
O=C(C1CCC1)N1CCc2cc(S(=O)(=O)C3CCN(Cc4ccc(F)cc4)CC3)ccc21	/	/	7.8	/	/	/	/
COc1ccccc1-n1c(N)c(C(=O)NCC2CCCO2)c2nc3ccccc3nc21 (stereo not drawn)	24.8	8.4	7.8	6.5	3.7	/	/
CC(C)c1ccc(C2c3[nH]c4ccccc4c3C[C@H]3C(=O)N(c4ccccc4C(=O)N4CCC[C@H]4C(=O)O)C(=O)N23)cc1 (stereo partly drawn)	2.7	0.0	46.2*	16.4	-38.5	70.2*	27.4*	dCAG dye DR=i
CCCC[C@H](C(=O)N(C)c1ccccc1)[C@@H](O)c1ccc(C(C)=O)cc1	/	/	-3.7	/	/	/	/
O=C(O)CCn1cc(/C=C\C(=O)c2ccc(Cl)cc2)c(-c2cccc(Br)c2)n1	0.7	-0.7	63.3*	7.8	-36.1	82.4*	44.7*
Cc1cc(C)c2nc(N3C(=O)C(O)=C(C(=O)c4ccco4)C3c3cccc(O)c3)sc2c1 (stereo not drawn)	4.5	19.1	85.2*	/	/	80.8*	48.7*
Cc1cc(OC[C@@H](O)CN2CCC(C(O)(c3ccccc3)c3ccccc3)CC2)ccc1Br	/	/	4.0	/	/	/	/
CCOC(=O)c1c(NC(=O)COC(=O)c2cnccn2)sc(C(=O)NC)c1C	-24.6	0.4	2.8	-2.0	/	/	/
Cc1nc2ccccc2c(=O)n1/N=C/c1ccc(O)c(O)c1O	-0.5	-1.2	44.3*	-0.2	23.0	50.7*	18.9*
SMILES	TAAR1 antag	TAAR1 agonist	rCAG binder	core dimer inh	NS3 helicase inh	rCAG binder conf	dCAG dye counter	others
C=CCSc1nnc(-c2ccccc2NC(=O)CC)c(=O)[nH]1	6.5	6.8	50.6*	1.6	6.8	4.5	2.4
COc1ccc(NC(=O)NN2CCN(C)CC2)cc1OC	-3.9	1.8	0.7	0.6	0.2	/	/
CS(=O)(=O)c1ccc(C(=O)Nc2nc(-c3ccco3)c(-c3ccco3)s2)cc1	-7.8	0.3	88.4*	/	/	34.0	16.4*
COc1ccc(/C=C2\SC(=O)N(CC(=O)Nc3cccc(C)c3)C2=O)cc1O	30.8	2.0	21.1	-0.7	-18.2	/	/
CCOc1cc2c(c3c1C(c1ccccc1)N(S(=O)(=O)c1ccc(C)cc1)C3)C(=O)C=CC2=O (stereo not drawn)	48.5	1.9	59.9*	/	/	54.2*	25.3*
Cc1cccc(C)c1-n1nnnc1C1(C)Cn2nccc2C(=O)N1Cc1ccc(F)cc1 (stereo not drawn)	/	/	-1.6	/	/	/	/
Cc1cc(C)c2nc(N3C(=O)C(O)=C(C(=O)c4ccco4)C3c3ccc(O)cc3)sc2c1 (stereo not drawn)	-15.1	6.2	84.5*	/	/	80.8*	43.3*
C=CCN1C(=O)[C@H](CC(=O)NCc2cccc3ccccc23)[C@@]2(C(=O)OCC)CCCC=C12	/	/	3.6	/	/	/	/
CN1CCN(c2nc3ccccc3nc2NS(=O)(=O)c2ccc(Br)cc2)CC1	3.1	0.2	22.1	/	/	/	/
CCOC(=O)C1CCCN(C(=O)CC(c2ccccc2)c2ccccc2)C1 (stereo not drawn)	-1.9	0.0	-6.0	3.6	-6.5	/	/
CCCCCCCCNC(=O)C1CSCCS(=O)(=O)N1Cc1ccc(F)cc1 (stereo not drawn)	/	/	-1.3	/	/	/	/
Cc1ccccc1OCC(=O)OCC(=O)NCc1ccco1	-18.7	1.8	-0.6	1.4	/	/	/
O=C(N[C@@H](Cc1cccnc1)C(=O)N1CCC[C@H]1C(=O)NCc1ccccc1)c1ccc(Cl)cc1Cl	-26.4	2.1	1.8	/	/	/	/
CCC(C)N(C(C)CC)S(=O)(=O)c1ccc2[nH]c(=O)oc2c1 (stereo not drawn)	/	/	21.2	/	/	/	/
C/C(=N\NC(=O)c1nnn(-c2nonc2N)c1-c1ccc2c(c1)OCO2)c1ccc(F)cc1	-12.2	11.9	4.5	-1.6	4.6	/	/
O=C(O)C1CCCCC1C(=O)NCCc1ccncc1 (stereo not drawn)	-2.1	21.6	3.3	-1.9	8.4	/	/
